Tests used:
[1] = molecular target: T1, Protein deacetylase HDAC6 (Homo sapiens, UniProt Q9UBN7); assay: Inhibition of human recombinant His-tagged HDAC6 expressed in baculovirus
T1 sequence (Q9UBN7 whole entry): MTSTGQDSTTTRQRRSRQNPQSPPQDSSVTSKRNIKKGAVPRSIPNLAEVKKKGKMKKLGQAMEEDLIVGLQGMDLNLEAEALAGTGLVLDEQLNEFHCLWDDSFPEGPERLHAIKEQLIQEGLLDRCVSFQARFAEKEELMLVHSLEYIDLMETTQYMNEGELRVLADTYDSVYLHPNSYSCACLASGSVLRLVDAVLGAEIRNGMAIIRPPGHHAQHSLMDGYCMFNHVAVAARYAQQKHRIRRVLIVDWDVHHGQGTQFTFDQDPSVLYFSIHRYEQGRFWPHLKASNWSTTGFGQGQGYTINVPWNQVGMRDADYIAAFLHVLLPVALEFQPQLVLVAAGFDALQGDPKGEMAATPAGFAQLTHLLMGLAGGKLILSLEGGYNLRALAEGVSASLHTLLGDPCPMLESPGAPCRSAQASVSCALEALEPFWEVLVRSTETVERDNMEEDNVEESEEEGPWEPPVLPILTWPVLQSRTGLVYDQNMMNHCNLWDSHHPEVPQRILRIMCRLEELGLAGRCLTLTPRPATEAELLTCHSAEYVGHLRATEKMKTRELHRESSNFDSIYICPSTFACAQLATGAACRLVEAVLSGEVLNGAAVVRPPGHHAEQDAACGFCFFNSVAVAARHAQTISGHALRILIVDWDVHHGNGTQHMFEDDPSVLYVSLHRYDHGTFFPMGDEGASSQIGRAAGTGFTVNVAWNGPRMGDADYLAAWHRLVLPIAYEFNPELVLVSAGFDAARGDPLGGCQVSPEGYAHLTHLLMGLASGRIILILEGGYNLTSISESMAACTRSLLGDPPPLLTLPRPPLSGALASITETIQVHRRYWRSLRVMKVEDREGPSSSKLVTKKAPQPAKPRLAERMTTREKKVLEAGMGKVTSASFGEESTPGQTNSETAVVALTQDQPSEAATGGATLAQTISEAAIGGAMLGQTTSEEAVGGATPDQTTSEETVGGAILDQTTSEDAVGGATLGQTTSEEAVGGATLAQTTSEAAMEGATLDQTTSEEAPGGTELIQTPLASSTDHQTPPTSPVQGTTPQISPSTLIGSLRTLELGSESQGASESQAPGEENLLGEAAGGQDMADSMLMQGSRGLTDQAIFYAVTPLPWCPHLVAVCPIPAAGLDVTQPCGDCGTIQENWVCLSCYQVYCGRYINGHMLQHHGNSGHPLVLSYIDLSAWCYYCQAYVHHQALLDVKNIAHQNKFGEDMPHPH
How it was run: (§1)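 Enzyme preincubated with inhibitor 10 min at ambient temperature in 25 mM Hepes pH 8.0, 137 mM NaCl, 1 mM MgCl₂, 2.7 mM KCl. Coumarin-labeled acetyl-lysine substrate then added, incubated at 37 °C. Quenched with trypsin (1 mg/mL final) and TSA (1 μM final). Fluorescence read; IC50 from dose–response curves. Values are means of at least two experiments.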

Histone deacetylase 1 = Histone deacetylase 1 (Homo sapiens, UniProt Q13547); assay: Inhibition of human recombinant FLAG-tagged HDAC1 expressed in baculovirus; how it was run: as §1
Histone deacetylase [2] = assay: Inhibition of HDAC in HEK293T cells by whole cell assay; assay type: cell-based, Homo sapiens; details: hek-293t
How it was run: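 Cultured 293T cells exposed to inhibitors for 16 h, then given the membrane-permeable substrate Boc-Ac-Lys-AMC for 90 min at 37 °C. Quenched with trypsin (1 mg/mL final) and TSA, then lysed in 1% NP-40. Fluorescence read at Ex 360/Em 470 nm; IC50 reported. Values are means of at least two experiments.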

[3] = Half life in rat; assay type: ADME, organism-based; details: in vivo
[4] = Volume of distribution at steady state in rat; assay type: ADME, organism-based; details: in vivo, read-out: Vdss
[5] = Half life in dog; assay type: ADME, organism-based, Canis lupus familiaris; details: in vivo
[6] = Bioavailability in dog; assay type: ADME, organism-based, Canis lupus familiaris; details: in vivo
[7] = Clearance in dog; assay type: ADME, organism-based, Canis lupus familiaris; details: in vivo
Plasma [8] = assay: Metabolic stability in human plasma; assay type: ADME, cell-free
Plasma [9] = assay: Metabolic stability in rat plasma; assay type: ADME, cell-free
[10] = Oral bioavailability in rat; assay type: ADME, organism-based; details: in vivo
[11] = Clearance in iv dosed rat; assay type: ADME, organism-based; details: in vivo
Histone deacetylase [12] = assay: Inhibition of HDAC in T24 cells assessed as histone H3 acetylation; details: Homo sapiens
Histone deacetylase [13] = assay: Inhibition of HDAC in T24 cells assessed as alpha-tubulin acetylation; details: Homo sapiens
[14] = Metabolic stability in rat plasma assessed as compound remaining after 1 hr; assay type: ADME, cell-free; details: read-out: Activity
How it was run: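 Compound kept in rat plasma at 37 °C for 1 h; percentage of intact compound remaining was measured.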

Homo sapiens = species: Homo sapiens; assay: Selectivity for ratio of IC50 for human recombinant HDAC1 to IC50 for human recombinant HDAC6
How it was run: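 HDAC1 and HDAC6 were each preincubated with compound for 10 min at ambient temperature in 25 mM Hepes pH 8.0, 137 mM NaCl, 1 mM MgCl2, 2.7 mM KCl. A coumarin-labeled acetyl-lysine substrate was then added at 37 °C. Reactions were quenched with trypsin (1 mg/mL final) plus TSA, and fluorescence was read. IC50s came from dose-response curves, as means of at least two experiments. The ratio is HDAC1 IC50 over HDAC6 IC50.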

Histone deacetylase 1, sequence (Q13547 whole entry): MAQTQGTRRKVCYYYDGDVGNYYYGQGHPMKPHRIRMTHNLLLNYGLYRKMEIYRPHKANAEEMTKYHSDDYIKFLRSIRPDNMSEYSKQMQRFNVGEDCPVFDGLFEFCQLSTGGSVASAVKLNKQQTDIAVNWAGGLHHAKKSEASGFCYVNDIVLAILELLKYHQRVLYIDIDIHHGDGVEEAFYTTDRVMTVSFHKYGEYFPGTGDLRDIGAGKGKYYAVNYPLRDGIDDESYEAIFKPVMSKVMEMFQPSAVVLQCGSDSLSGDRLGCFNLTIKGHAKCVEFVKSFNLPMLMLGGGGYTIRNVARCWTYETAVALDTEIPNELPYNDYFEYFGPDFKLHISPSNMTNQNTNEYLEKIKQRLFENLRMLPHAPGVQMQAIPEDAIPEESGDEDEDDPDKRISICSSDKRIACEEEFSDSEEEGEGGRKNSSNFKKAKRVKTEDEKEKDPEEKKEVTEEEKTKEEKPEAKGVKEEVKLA

| SMILES | IC50 [1] | IC50 (Histone deacetylase 1) | IC50 (Histone deacetylase [2]) | further results |
| --- | --- | --- | --- | --- |
| NS(=O)(=O)NCCCC[C@H](NC(=O)OCc1ccccc1)c1c[nH]c(-c2ccccc2)n1 | 410 nM | 290 nM | 2200 nM | – |
| NS(=O)(=O)NCCCC[C@H](NC(=O)Cc1ccccc1)C(=O)Nc1nc(-c2ccccc2)cs1 | 150 nM | 700 nM | 6100 nM | – |
| NS(=O)(=O)NCCCC[C@H](NC(=O)OCc1ccccc1)c1nc2cc(-c3cccs3)ccc2[nH]1 | 480 nM | 200 nM | 620 nM | half-life [3]: 1.2 h; Vd [4]: 0.03 L/kg; half-life [5]: 5.7 h; bioavailability [6]: 6%; clearance [7]: 8.5 mL/min/kg; Stability (Plasma [8]): Stable; Stability (Plasma [9]): Stable; bioavailability [10]: 0.5%; clearance [11]: 6.83 mL/min/kg |
| NS(=O)(=O)NCCCC[C@H](NC(=O)OCc1ccccc1)C(=O)Nc1nc(-c2ccc(Cl)cc2)cs1 | 250 nM | 150 nM | 4900 nM | – |
| CCOC(=O)N[C@@H](CCCCNS(N)(=O)=O)C(=O)Nc1nc(-c2ccccc2)cs1 | 200 nM | 2500 nM | 17000 nM | – |
| COc1cccc(-c2csc(NC(=O)[C@H](CCCCNS(N)(=O)=O)NC(=O)OCc3ccccc3)n2)c1 | 420 nM | 460 nM | 3200 nM | – |
| Cn1nc([C@H](CCCCNS(N)(=O)=O)NC(=O)OCc2ccccc2)nc1-c1ccccc1 | 2000 nM | 4300 nM | > 50000 nM | – |
| N[C@@H](CCCCNS(N)(=O)=O)C(=O)Nc1nc(-c2ccccc2)cs1 | 1100 nM | > 10000 nM | > 50000 nM | – |
| NS(=O)(=O)NCCCC[C@H](NC(=O)OCc1cccc(Cl)c1)C(=O)Nc1nc(-c2ccccc2)cs1 | 280 nM | 350 nM | 3600 nM | – |
| NS(=O)(=O)NCCCC[C@H](NC(=O)OCc1cccnc1)C(=O)Nc1nc(-c2ccccc2)cs1 | 600 nM | 1500 nM | 18000 nM | – |
| CC(C)c1ccc(-c2csc(NC(=O)[C@H](CCCCNS(N)(=O)=O)NC(=O)OCc3ccccc3)n2)cc1 | 1400 nM | 520 nM | 3200 nM | – |
| NS(=O)(=O)NCCCC[C@H](NC(=O)OCc1ccc(Cl)cc1)C(=O)Nc1nc(-c2ccccc2)cs1 | 530 nM | 570 nM | 6800 nM | – |
| NS(=O)(=O)NCCCC[C@H](NC(=O)OCc1ccccc1)c1nc(-c2ccccc2)cs1 | 1200 nM | 4900 nM | 12000 nM | – |
| NS(=O)(=O)NCCCC[C@H](NC(=O)OCc1ccccc1)C(=O)Nc1nccs1 | 4100 nM | > 10000 nM | > 50000 nM | – |
| NS(=O)(=O)NCCCC[C@H](NC(=O)OCc1ccccc1)C(=O)Nc1nc(-c2ccccc2)cs1 | – | – | 2300 nM | half-life [3]: 0.025 h; Vd [4]: 0.02 L/kg; bioavailability [10]: 4.9%; EC50 (Histone deacetylase [12]): 700 nM; EC50 (Histone deacetylase [13]): 600 nM; remaining at 1 h [14]: 3%; clearance [11]: 41.7 mL/min/kg |
| NS(=O)(=O)NCCCC[C@H](NC(=O)OCc1ccccc1)C(=O)Nc1nc(-c2ccccc2)c(-c2ccccc2)s1 | 450 nM | 850 nM | 7200 nM | – |

| SMILES | IC50 [1] | IC50 (Histone deacetylase 1) | IC50 (Histone deacetylase [2]) | further results |
| --- | --- | --- | --- | --- |
| NS(=O)(=O)NCCCC[C@H](NC(=O)OCc1ccccc1)c1nc(-c2ccc(F)cc2)no1 | 1700 nM | > 10000 nM | > 50000 nM | – |
| NS(=O)(=O)NCCCC[C@H](NC(=O)OCc1ccccc1)c1n[nH]c(-c2ccccc2)n1 | 320 nM | 2400 nM | 6400 nM | – |
| COc1ccc2[nH]c(C)c(CC(=O)N[C@@H](CCCCNS(N)(=O)=O)C(=O)Nc3nc(-c4ccccc4)cs3)c2c1 | 1200 nM | 64 nM | 590 nM | – |
| NS(=O)(=O)NCCCC[C@H](NC(=O)Nc1ccccc1)C(=O)Nc1nc(-c2ccccc2)cs1 | 560 nM | 2300 nM | > 50000 nM | – |
| NS(=O)(=O)NCCCC[C@H](NC(=O)OCc1ccccc1)c1nnc(-c2ccccc2)o1 | 1800 nM | 3200 nM | 9900 nM | – |
| NS(=O)(=O)NCCCC[C@H](NC(=O)NCc1ccc(F)cc1)C(=O)Nc1nc(-c2ccccc2)cs1 | 370 nM | 350 nM | 29000 nM | – |
| CC(C)(C)c1csc(NC(=O)[C@H](CCCCNS(N)(=O)=O)NC(=O)OCc2ccccc2)n1 | 840 nM | 3600 nM | 9100 nM | – |
| CN(C)CCOc1ccc(-c2nc([C@H](CCCCNS(N)(=O)=O)NC(=O)OCc3ccccc3)cs2)cc1 | 890 nM | 390 nM | 180 nM | half-life [3]: 1.6 h; Vd [4]: 0.78 L/kg; bioavailability [10]: 0.5%; clearance [11]: 38.3 mL/min/kg |
| COc1ccc(-c2nc([C@H](CCCCNS(N)(=O)=O)NC(=O)OCc3ccccc3)cs2)cc1 | 480 nM | 500 nM | – | – |
| CCOC(=O)c1csc(NC(=O)[C@H](CCCCNS(N)(=O)=O)NC(=O)OCc2ccccc2)n1 | 580 nM | > 10000 nM | > 50000 nM | – |
| COc1ccc(-c2csc(NC(=O)[C@H](CCCCNS(N)(=O)=O)NC(=O)OCc3ccccc3)n2)cc1 | 200 nM | 120 nM | 530 nM | – |
| NS(=O)(=O)NCCCC[C@H](NC(=O)OCc1ccccc1)c1nc2ccccc2[nH]1 | 100 nM | 2900 nM | 9500 nM | – |
| NS(=O)(=O)NCCCC[C@H](NC(=O)OCc1ccccc1)c1csc(-c2ccccc2)n1 | 400 nM | 790 nM | 5800 nM | Ratio IC50 (Homo sapiens): 2 |
| NS(=O)(=O)NCCCC[C@H](NS(=O)(=O)Cc1ccccc1)C(=O)Nc1nc(-c2ccccc2)cs1 | 520 nM | 1400 nM | 38000 nM | – |
| NS(=O)(=O)NCCCC[C@H](NC(=O)OCc1ccccc1)C(=O)Nc1nc2ccccc2s1 | 190 nM | 4500 nM | 19000 nM | – |

From ChEMBL document CHEMBL1153367, “Synthesis and evaluation of lysine derived sulfamides as histone deacetylase inhibitors” (Bioorg Med Chem Lett, 2009)
